Measurements as given in ChEMBL document CHEMBL5113423, “Discovery and preclinical profile of sudapyridine (WX-081), a novel anti-tuberculosis agent” (Bioorg Med Chem Lett, 2022).
≈ marks a conversion by molar mass, not a printed value.

Legend:
[1] = system: Mycolicibacterium peregrinum; experiment: Antimycobacterial activity against Mycobacterium peregrinum ATCC700686 assessed as mycobacterial growth inhibition; type: functional
[2] = system: Mycolicibacterium smegmatis; experiment: Antimycobacterial activity against Mycobacterium smegmatis ATCC700084 assessed as mycobacterial growth inhibition; type: functional
[3] = system: Mycolicibacterium smegmatis; experiment: Antimycobacterial activity against Mycobacterium smegmatis ATCC19420 assessed as mycobacterial growth inhibition; type: functional
[4] = system: Mycobacterium tuberculosis; experiment: Antimycobacterial activity against Mycobacterium tuberculosis H37Rv assessed as mycobacterial growth inhibition by microplate alamar blue assay; type: functional
Procedure, shortened: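 M. tuberculosis H37Rv under normoxic conditions, microplate alamar blue assay (MABA) following Cho et al. Read-out is MIC.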

[5] = Cytotoxicity against human HeLa cells; type: toxicity, cell-based
[6] = system: Mycobacterium tuberculosis; experiment: Antimycobacterial activity against Mycobacterium tuberculosis H37Rv assessed as mycobacterial growth inhibition by low oxygen recovery assay; type: functional
Procedure, shortened: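 M. tuberculosis H37Rv under hypoxic conditions, low-oxygen recovery assay (LORA) following Cho et al. Read-out is MIC.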

[7] = Cytotoxicity against African green monkey Vero cells; type: toxicity, cell-based; conditions: chlorocebus sabaeus
[8] = molecular target: Voltage-gated inwardly rectifying potassium channel KCNH2 (Homo sapiens, UniProt Q12809); experiment: Inhibition of human ERG; type: toxicity
[9] = molecular target: Sodium channel protein type 5 subunit alpha (Homo sapiens, UniProt Q14524); experiment: Inhibition of Nav1.5 (unknown origin)
[10] = system: Cardiac Purkinje fiber; experiment: Effect on rabbit Purkinje fiber assessed as change in concentration of maximum upstroke velocity; type: functional, Oryctolagus cuniculus
[11] = molecular target: Voltage-dependent L-type calcium channel subunit alpha-1C (Homo sapiens, UniProt Q13936); experiment: Inhibition of human Cav1.2
[12] = system: Mycobacterium tuberculosis; experiment: Antimycobacterial activity against drug-sensitive Mycobacterium tuberculosis assessed as mycobacterial growth inhibition; type: functional

Chain of Voltage-gated inwardly rectifying potassium channel KCNH2 (Q12809 whole entry): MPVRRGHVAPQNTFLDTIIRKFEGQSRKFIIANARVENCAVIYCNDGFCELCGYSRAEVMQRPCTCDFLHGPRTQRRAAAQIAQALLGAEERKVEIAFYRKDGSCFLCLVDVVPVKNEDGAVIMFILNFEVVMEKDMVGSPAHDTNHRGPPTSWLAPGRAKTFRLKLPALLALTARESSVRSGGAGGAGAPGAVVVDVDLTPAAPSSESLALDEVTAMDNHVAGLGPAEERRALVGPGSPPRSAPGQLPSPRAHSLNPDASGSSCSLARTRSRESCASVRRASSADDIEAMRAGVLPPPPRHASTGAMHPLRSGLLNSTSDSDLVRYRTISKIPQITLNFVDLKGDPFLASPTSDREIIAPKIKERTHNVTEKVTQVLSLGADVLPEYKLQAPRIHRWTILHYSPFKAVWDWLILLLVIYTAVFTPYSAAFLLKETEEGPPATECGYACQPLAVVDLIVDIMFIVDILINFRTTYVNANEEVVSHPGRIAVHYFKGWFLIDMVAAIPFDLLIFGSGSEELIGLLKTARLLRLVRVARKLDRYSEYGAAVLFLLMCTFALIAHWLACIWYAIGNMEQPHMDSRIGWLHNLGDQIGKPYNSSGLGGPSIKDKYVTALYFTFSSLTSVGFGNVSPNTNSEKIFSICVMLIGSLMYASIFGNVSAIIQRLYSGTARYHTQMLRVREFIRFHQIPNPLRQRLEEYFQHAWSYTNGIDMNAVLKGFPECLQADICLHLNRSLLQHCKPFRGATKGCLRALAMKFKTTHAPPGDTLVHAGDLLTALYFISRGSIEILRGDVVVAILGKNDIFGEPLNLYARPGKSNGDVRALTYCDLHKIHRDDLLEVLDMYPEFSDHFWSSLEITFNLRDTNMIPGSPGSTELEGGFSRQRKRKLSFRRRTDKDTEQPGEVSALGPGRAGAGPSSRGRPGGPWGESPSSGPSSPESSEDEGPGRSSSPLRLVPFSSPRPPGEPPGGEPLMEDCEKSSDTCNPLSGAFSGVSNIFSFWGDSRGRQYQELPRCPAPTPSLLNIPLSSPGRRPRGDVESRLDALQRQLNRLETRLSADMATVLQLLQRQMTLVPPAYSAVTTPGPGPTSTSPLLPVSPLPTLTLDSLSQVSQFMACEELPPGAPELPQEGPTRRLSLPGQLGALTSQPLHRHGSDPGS
Chain of Sodium channel protein type 5 subunit alpha (Q14524 whole entry): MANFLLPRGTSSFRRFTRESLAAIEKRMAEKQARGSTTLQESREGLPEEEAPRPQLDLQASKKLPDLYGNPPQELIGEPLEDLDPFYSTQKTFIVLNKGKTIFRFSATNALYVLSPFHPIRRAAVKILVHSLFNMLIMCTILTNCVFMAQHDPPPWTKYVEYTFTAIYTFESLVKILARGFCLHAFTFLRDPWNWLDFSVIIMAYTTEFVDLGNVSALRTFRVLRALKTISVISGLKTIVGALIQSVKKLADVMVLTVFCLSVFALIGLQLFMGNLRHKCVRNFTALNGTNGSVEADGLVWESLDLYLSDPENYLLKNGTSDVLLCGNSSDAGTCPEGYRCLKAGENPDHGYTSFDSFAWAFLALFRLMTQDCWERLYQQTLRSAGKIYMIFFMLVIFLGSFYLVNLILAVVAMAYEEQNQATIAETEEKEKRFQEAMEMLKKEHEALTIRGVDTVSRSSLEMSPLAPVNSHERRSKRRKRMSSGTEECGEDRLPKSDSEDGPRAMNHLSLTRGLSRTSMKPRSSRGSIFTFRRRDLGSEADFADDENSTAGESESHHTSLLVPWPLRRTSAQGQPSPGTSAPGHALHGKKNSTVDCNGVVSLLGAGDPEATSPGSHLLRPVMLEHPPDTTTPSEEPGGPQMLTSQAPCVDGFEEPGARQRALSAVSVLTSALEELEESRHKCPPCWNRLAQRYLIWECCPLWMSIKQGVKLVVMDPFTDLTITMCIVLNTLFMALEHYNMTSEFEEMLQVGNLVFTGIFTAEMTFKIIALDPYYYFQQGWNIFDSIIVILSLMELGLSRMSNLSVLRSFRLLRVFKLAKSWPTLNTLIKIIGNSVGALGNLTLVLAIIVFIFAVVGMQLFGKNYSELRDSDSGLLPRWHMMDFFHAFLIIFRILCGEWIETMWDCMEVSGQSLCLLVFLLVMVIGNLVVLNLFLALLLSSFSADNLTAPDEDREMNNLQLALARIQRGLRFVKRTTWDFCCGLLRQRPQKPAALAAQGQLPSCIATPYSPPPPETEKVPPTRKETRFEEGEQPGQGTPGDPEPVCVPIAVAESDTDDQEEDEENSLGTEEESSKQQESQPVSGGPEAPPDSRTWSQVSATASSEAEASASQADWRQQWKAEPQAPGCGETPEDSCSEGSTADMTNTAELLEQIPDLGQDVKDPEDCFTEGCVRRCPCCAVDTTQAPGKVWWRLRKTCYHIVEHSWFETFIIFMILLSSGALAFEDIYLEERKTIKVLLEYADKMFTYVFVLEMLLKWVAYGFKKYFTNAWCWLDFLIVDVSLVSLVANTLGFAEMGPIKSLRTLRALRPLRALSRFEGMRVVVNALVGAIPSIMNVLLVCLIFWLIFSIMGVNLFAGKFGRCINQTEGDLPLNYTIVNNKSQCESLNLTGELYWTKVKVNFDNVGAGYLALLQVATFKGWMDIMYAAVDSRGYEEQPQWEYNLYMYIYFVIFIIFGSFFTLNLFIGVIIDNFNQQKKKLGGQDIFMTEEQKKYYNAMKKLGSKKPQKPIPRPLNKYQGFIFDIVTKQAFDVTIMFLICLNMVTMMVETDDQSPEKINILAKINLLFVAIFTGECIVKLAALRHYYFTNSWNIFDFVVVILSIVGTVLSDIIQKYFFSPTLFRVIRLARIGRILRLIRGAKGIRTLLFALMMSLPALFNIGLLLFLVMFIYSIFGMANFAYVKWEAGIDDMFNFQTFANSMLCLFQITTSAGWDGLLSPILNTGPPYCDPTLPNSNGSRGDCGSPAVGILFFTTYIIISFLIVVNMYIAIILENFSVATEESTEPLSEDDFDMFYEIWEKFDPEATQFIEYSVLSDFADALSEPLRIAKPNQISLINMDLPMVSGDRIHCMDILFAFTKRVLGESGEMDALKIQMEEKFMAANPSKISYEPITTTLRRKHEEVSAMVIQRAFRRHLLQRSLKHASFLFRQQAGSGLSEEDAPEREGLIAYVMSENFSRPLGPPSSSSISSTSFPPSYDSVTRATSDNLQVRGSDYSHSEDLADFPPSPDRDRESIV

Compound	MIC [4] [µg/mL]	CC50 [5] [µg/mL]	MIC [6] [µg/mL]	CC50 [7] [µg/mL]	other results
COc1nc(-c2ccccc2)ccc1[C@@H](c1ccccc1)[C@@](O)(CCN(C)C)c1cccc2ccccc12	–	–	–	–	MIC [1]: 0.5 µg/mL (≈ 0.995 µM); MIC [2]: 1 µg/mL (≈ 1.99 µM); MIC [3]: 1 µg/mL (≈ 1.99 µM)
COc1nc(-c2ccc(Br)cc2)ccc1[C@@H](c1ccccc1)[C@@](O)(CCN(C)C)c1cccc2ccccc12	0.22 (≈ 0.378 µM)	> 64	0.22 (≈ 0.378 µM)	> 50	–
COc1nc(-c2cccc(Cl)c2)ccc1[C@@H](c1ccccc1)[C@@](O)(CCN(C)C)c1cccc2ccccc12	2.73 (≈ 5.08 µM)	–	1.36 (≈ 2.53 µM)	> 50	–
COc1nc(C2CCCCC2)ccc1[C@@H](c1ccccc1)[C@@](O)(CCN(C)C)c1cccc2ccccc12	–	57.7 (≈ 113 µM)	1.8 (≈ 3.54 µM)	32.3 (≈ 63.5 µM)	–
COc1ncc(-c2ccccc2)cc1[C@@H](c1ccccc1)[C@@](O)(CCN(C)C)c1cc(F)cc(F)c1	0.7 (≈ 1.43 µM)	28.8 (≈ 58.9 µM)	0.4 (≈ 0.819 µM)	> 50	–
COc1nc(-c2ccccc2Cl)ccc1[C@@H](c1ccccc1)[C@@](O)(CCN(C)C)c1cccc2ccccc12	1.17 (≈ 2.18 µM)	> 64	3.03 (≈ 5.64 µM)	> 50	–
COc1nc(-c2ccccc2F)ccc1[C@@H](c1ccccc1)[C@@](O)(CCN(C)C)c1cccc2ccccc12	1.41 (≈ 2.71 µM)	–	0.57 (≈ 1.09 µM)	> 50	–
COc1nc(-c2ccc(OC(F)(F)F)cc2)ccc1[C@@H](c1ccccc1)[C@@](O)(CCN(C)C)c1cccc2ccccc12	0.03 (≈ 0.0511 µM)	> 64	0.61 (≈ 1.04 µM)	> 50	–
COc1nc(-c2ccc(F)cc2)ccc1[C@@H](c1ccccc1)[C@@](O)(CCN(C)C)c1cccc2ccccc12	0.34 (≈ 0.653 µM)	> 64	0.71 (≈ 1.36 µM)	> 50	–
CNCC[C@@](O)(c1cccc2ccccc12)[C@H](c1ccccc1)c1cc2cc(Br)ccc2nc1OC	–	–	–	–	IC50 [8]: 1730 nM; IC50 [9]: > 10000 nM; Activity [10]: 0.3 µM; IC50 [11]: 750 nM
COc1nc(C(C)(C)C)ccc1[C@@H](c1ccccc1)[C@@](O)(CCN(C)C)c1cccc2ccccc12	1.3 (≈ 2.69 µM)	> 64	2.7 (≈ 5.59 µM)	27.6 (≈ 57.2 µM)	–
COc1nc(-c2ccc(C(F)(F)F)cc2)ccc1[C@@H](c1ccccc1)[C@@](O)(CCN(C)C)c1cccc2ccccc12	0.96 (≈ 1.68 µM)	> 64	0.63 (≈ 1.1 µM)	> 50	–
COc1nc(-c2ccncc2)ccc1[C@@H](c1ccccc1)[C@@](O)(CCN(C)C)c1cccc2ccccc12	0.7 (≈ 1.39 µM)	9.6 (≈ 19.1 µM)	–	> 50	–
CNCC[C@@](O)(c1cccc2ccccc12)[C@H](c1ccccc1)c1ccc(-c2ccc(Cl)cc2)nc1OC	–	–	–	–	IC50 [8]: 1890 nM; IC50 [9]: > 10000 nM; Activity [10]: >3 µM; IC50 [11]: > 3000 nM
COc1nc(-c2cnsc2)ccc1[C@@H](c1ccccc1)[C@@](O)(CCN(C)C)c1cccc2ccccc12	1.9 (≈ 3.73 µM)	28.8 (≈ 56.5 µM)	3.9 (≈ 7.65 µM)	26.3 (≈ 51.6 µM)	–
COc1nc(C2CCOCC2)ccc1[C@@H](c1ccccc1)[C@@](O)(CCN(C)C)c1cccc2ccccc12	1.3 (≈ 2.55 µM)	22.5 (≈ 44.1 µM)	2.7 (≈ 5.29 µM)	> 50	–
COc1nc(-c2cccc(F)c2)ccc1[C@@H](c1ccccc1)[C@@](O)(CCN(C)C)c1cccc2ccccc12	0.48 (≈ 0.922 µM)	62.8 (≈ 121 µM)	1.18 (≈ 2.27 µM)	> 50	–
COc1nc(-c2ccc(C#N)cc2)ccc1[C@@H](c1ccccc1)[C@@](O)(CCN(C)C)c1cccc2ccccc12	0.44 (≈ 0.834 µM)	> 64	0.77 (≈ 1.46 µM)	> 50	–
COc1ncc(-c2ccccc2)cc1[C@@H](c1ccccc1)[C@@](O)(CCN(C)C)c1cc(F)ccc1F	0.7 (≈ 1.43 µM)	–	0.7 (≈ 1.43 µM)	> 50	–
COc1nc(-c2ccsc2)ccc1[C@@H](c1ccccc1)[C@@](O)(CCN(C)C)c1cccc2ccccc12	–	> 64	–	24.4 (≈ 48 µM)	–
COc1ncc(-c2ccccc2)cc1[C@@H](c1ccccc1)[C@@](O)(CCN(C)C)c1cccc2ccccc12	1.1 (≈ 2.19 µM)	30.4 (≈ 60.5 µM)	0.7 (≈ 1.39 µM)	> 50	MIC [1]: 0.0625 µg/mL (≈ 0.124 µM); MIC [2]: 0.0625 µg/mL (≈ 0.124 µM); MIC [3]: 0.0312 µg/mL (≈ 0.0622 µM)
COc1nc(-c2ccc(Cl)c(F)c2)ccc1[C@@H](c1ccccc1)[C@@](O)(CCN(C)C)c1cccc2ccccc12	0.19 (≈ 0.342 µM)	> 64	0.52 (≈ 0.937 µM)	> 50	–
COc1ncc(-c2ccccc2)cc1[C@@H](c1ccccc1)[C@@](O)(CCN(C)C)c1cccc(F)c1F	0.6 (≈ 1.23 µM)	28.1 (≈ 57.5 µM)	0.5 (≈ 1.02 µM)	> 50	–
COc1ccc(-c2ccc([C@@H](c3ccccc3)[C@@](O)(CCN(C)C)c3cccc4ccccc34)c(OC)n2)cc1	0.33 (≈ 0.62 µM)	> 64	0.19 (≈ 0.357 µM)	> 50	–
COc1ncc(-c2ccccc2)cc1[C@@H](c1ccccc1)[C@@](O)(CCN(C)C)c1ccccc1	1.5 (≈ 3.31 µM)	11.9 (≈ 26.3 µM)	1.2 (≈ 2.65 µM)	> 50	–
NNC(=O)c1ccncc1 [ISONIAZID]	–	–	–	–	MIC50 [12]: 0.024 µg/mL (≈ 0.175 µM); MIC90 [12]: 0.032 µg/mL (≈ 0.233 µM)
NC[C@H]1O[C@H](O[C@H]2[C@H](O)[C@@H](O[C@H]3O[C@H](CO)[C@@H](O)[C@H](N)[C@H]3O)[C@H](N)C[C@@H]2N)[C@H](O)[C@@H](O)[C@@H]1O [KANAMYCIN]	–	–	–	–	MIC50 [12]: 1.22 µg/mL (≈ 2.52 µM); MIC90 [12]: 1.91 µg/mL (≈ 3.94 µM)
CO[C@H]1/C=C/O[C@@]2(C)Oc3c(C)c(O)c4c(O)c(c(/C=N/N5CCN(C)CC5)c(O)c4c3C2=O)NC(=O)/C(C)=C\C=C\[C@H](C)[C@H](O)[C@@H](C)[C@@H](O)[C@@H](C)[C@H](OC(C)=O)[C@@H]1C [RIFAMPIN]	–	–	–	–	MIC50 [12]: 0.035 µg/mL (≈ 0.0425 µM); MIC90 [12]: 0.057 µg/mL (≈ 0.0693 µM)
